# Assay results pooled from the literature.
# Lines come from different studies, so protocols differ.
# Target: MAP kinase-activated protein kinase 5 (MAPKAPK5, Homo sapiens, UniProt Q8IW41)
# One construct used (Q8IW41 1-473): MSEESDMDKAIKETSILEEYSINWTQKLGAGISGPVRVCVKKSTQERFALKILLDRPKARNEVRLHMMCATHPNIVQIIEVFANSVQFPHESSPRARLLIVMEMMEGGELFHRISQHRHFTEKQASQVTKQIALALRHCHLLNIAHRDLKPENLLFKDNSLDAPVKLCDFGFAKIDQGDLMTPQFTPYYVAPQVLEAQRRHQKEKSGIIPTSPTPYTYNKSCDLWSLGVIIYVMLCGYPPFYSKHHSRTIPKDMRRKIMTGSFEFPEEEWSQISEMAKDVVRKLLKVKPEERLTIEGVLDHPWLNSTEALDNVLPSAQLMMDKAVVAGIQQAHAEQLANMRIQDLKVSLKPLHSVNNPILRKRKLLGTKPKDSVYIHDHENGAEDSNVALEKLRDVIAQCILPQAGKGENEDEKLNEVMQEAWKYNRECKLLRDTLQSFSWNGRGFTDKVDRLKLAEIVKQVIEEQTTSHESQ
Compound,assay,conditions,quantity,result
N#CC1(c2ccccn2)CCN(Cc2cc(C(=O)O)c(=O)n3ccccc23)CC1,"cell-free assay, competition with immobilised ligand",1 µM,remaining binding,56%
CC(C)(C)c1cc(C=C(C#N)C#N)cc(Br)c1O,"enzyme activity, inhibitor",0.5 µM,remaining activity,97.4%
Cn1cc(-c2cc(F)cc(N3CCn4c(cc5c4CCCC5)C3=O)c2CO)cc(Nc2ccc(N3CCN(C4COC4)CC3)cn2)c1=O,"enzyme activity, inhibitor",0.1 µM,inhibition,9%
COc1cc(Nc2ncc(F)c(Nc3ccc4c(n3)NC(=O)C(C)(C)O4)n2)cc(OC)c1OC,"binding, competition with immobilised ligand",10 µM,inhibition,19%
Cn1cncc1[C@](O)(COc1ccc(C#N)cc1-c1ccc(OC(F)(F)F)cc1)c1ccc(C#N)cc1,"cell-free assay, competition with immobilised ligand",1 µM,remaining binding,90%
C#Cc1n[nH]c2c(-c3cn(C(C)c4ccccn4)c(=O)[nH]c3=O)cc(F)cc12 (centres unmarked),"enzyme activity, inhibitor",1 µM,inhibition,5.8%
COc1ncccc1-c1cnn2ccc(N3CCN(C(=O)OC(C)C)CC3)nc12,"binding, competition with immobilised ligand",1 µM,remaining binding,100%
O=c1[nH]c2ccccc2n1C1CCN(Cc2ccc(-c3[nH]c4cc5ncnc5cc4nc3-c3ccccc3)cc2)CC1,cell-free assay,0.5 µM,remaining signal,97.4%
Nc1ncc(-c2nc(N3CCOCC3)nc(N3CCOCC3)n2)c(C(F)F)n1,"binding, competition with immobilised ligand",10 µM,remaining binding,72%
C#Cc1n[nH]c2c(-c3cn([C@@H](C)c4ccccc4)c(=O)[nH]c3=O)cc(F)cc12,"enzyme activity, inhibitor",0.1 µM,inhibition,1.8%
Cn1cc(-c2cccc(N3CCc4c(sc5c4CC(C)(C)C5)C3=O)c2CO)cc(Nc2ccncn2)c1=O,"enzyme activity, inhibitor",1 µM,inhibition,3%
